We go through seven compounds from ChEMBL document CHEMBL1949561, “Synthesis and triplex-forming ability of oligonucleotides bearing 1-substituted 1H-1,2,3-triazole nucleobases” (Bioorg Med Chem, 2011).

Format in all cases: nucleic-acid assay
Assay [1] relates to Nucleic Acid. Briefly: Binding affinity to5'-GCTAAAAAGACAGAGAGATCG-3'/5'- CGATCTCTCTGTCTTTTTAGC-3' double stranded DNA assessed as melting temperature at 1.5 uM in sodium phosphate buffer at pH 7 by UV spectrophotometric analysis. In short, it runs like this: (§1)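 UV melting of triplexes between each modified TFO and the 21-bp duplex target, in 7 mM sodium phosphate buffer (pH 7.0), 140 mM KCl and 10 mM MgCl₂. Each oligonucleotide at 1.5 µM final. Absorbance followed at 260 nm from 5 °C to 85 °C, scanned at 0.5 °C/min, to give Tm.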

The subject of assay [2] is Nucleic Acid. Briefly: Binding affinity to 5'-GCTAAAAAGATAGAGAGATCG-3'/5'- CGATCTCTCTATCTTTTTAGC-3' double stranded DNA assessed as melting temperature at 1.5 uM in sodium phosphate buffer at pH 7 by UV spectrophotometric analysis. The method in brief: as §1
The subject of assay [3] is Nucleic Acid. The assay can be described thus: Binding affinity to 5'-GCTAAAAAGAAAGAGAGATCG-3'/5'- CGATCTCTCTTTCTTTTTAGC-3' double stranded DNA assessed as melting temperature at 1.5 uM in sodium phosphate buffer at pH 7 by UV spectrophotometric analysis. In short, it runs like this: as §1
The test system of assay [4] is Nucleic Acid. Briefly: Binding affinity to 5'-GCTAAAAAGAGAGAGAGATCG-3'/5'- CGATCTCTCTCTCTTTTTAGC-3' double stranded DNA assessed as melting temperature at 1.5 uM in sodium phosphate buffer at pH 7 by UV spectrophotometric analysis. In short, it runs like this: as §1

Consider `Cc1ccc(-n2cc([C@H]3C[C@H](OP(=O)(O)OC[C@H]4O[C@@H](n5cc(C)c(=O)[nH]c5=O)C[C@@H]4OP(=O)(O)OC[C@H]4O[C@@H](n5cc(C)c(N)nc5=O)C[C@@H]4OP(=O)(O)OC[C@H]4O[C@@H](n5cc(C)c(=O)[nH]c5=O)C[C@@H]4OP(=O)(O)OC[C@H]4O[C@@H](n5cc(C)c(=O)[nH]c5=O)C[C@@H]4OP(=O)(O)OC[C@H]4O[C@@H](n5cc(C)c(=O)[nH]c5=O)C[C@@H]4OP(=O)(O)OC[C@H]4O[C@@H](n5cc(C)c(=O)[nH]c5=O)C[C@@H]4OP(=O)(O)OC[C@H]4O[C@@H](n5cc(C)c(=O)[nH]c5=O)C[C@@H]4O)[C@@H](COP(=O)(O)O[C@H]4C[C@H](n5cc(C)c(=O)[nH]c5=O)O[C@@H]4COP(=O)(O)O[C@H]4C[C@H](n5cc(C)c(N)nc5=O)O[C@@H]4COP(=O)(O)O[C@H]4C[C@H](n5cc(C)c(=O)[nH]c5=O)O[C@@H]4COP(=O)(O)O[C@H]4C[C@H](n5cc(C)c(N)nc5=O)O[C@@H]4COP(=O)(O)O[C@H]4C[C@H](n5cc(C)c(=O)[nH]c5=O)O[C@@H]4COP(=O)(O)O[C@H]4C[C@H](n5cc(C)c(N)nc5=O)O[C@@H]4COP(=O)(O)O[C@H]4C[C@H](n5cc(C)c(=O)[nH]c5=O)O[C@@H]4CO)O3)nn2)cc1`, for which the Tm is 21 °C in assay [1], 13 °C in assay [2], under 10 °C in assay [3] and under 10 °C in assay [4].

For `Cc1cn([C@H]2C[C@H](OP(=O)(O)OC[C@H]3O[C@@H](n4cc(C)c(=O)[nH]c4=O)C[C@@H]3OP(=O)(O)OC[C@H]3O[C@@H](n4cc(C)c(N)nc4=O)C[C@@H]3OP(=O)(O)OC[C@H]3O[C@@H](n4cc(C)c(=O)[nH]c4=O)C[C@@H]3OP(=O)(O)OC[C@H]3O[C@@H](n4cc(C)c(N)nc4=O)C[C@@H]3OP(=O)(O)OC[C@H]3O[C@@H](n4cc(C)c(=O)[nH]c4=O)C[C@@H]3OP(=O)(O)OC[C@H]3O[C@@H](c4cn(-c5cccnc5O)nn4)C[C@@H]3OP(=O)(O)OC[C@H]3O[C@@H](n4cc(C)c(=O)[nH]c4=O)C[C@@H]3OP(=O)(O)OC[C@H]3O[C@@H](n4cc(C)c(N)nc4=O)C[C@@H]3OP(=O)(O)OC[C@H]3O[C@@H](n4cc(C)c(=O)[nH]c4=O)C[C@@H]3OP(=O)(O)OC[C@H]3O[C@@H](n4cc(C)c(=O)[nH]c4=O)C[C@@H]3OP(=O)(O)OC[C@H]3O[C@@H](n4cc(C)c(=O)[nH]c4=O)C[C@@H]3OP(=O)(O)OC[C@H]3O[C@@H](n4cc(C)c(=O)[nH]c4=O)C[C@@H]3OP(=O)(O)OC[C@H]3O[C@@H](n4cc(C)c(=O)[nH]c4=O)C[C@@H]3O)[C@@H](COP(=O)(O)O[C@H]3C[C@H](n4cc(C)c(=O)[nH]c4=O)O[C@@H]3CO)O2)c(=O)nc1N`, the Tm in assay [1] stood at 24 °C; in assay [2], 15 °C; in assay [3], 12 °C; in assay [4] it was 15 °C.

Take `Cc1cn([C@H]2C[C@H](OP(=O)(O)OC[C@H]3O[C@@H](n4cc(C)c(=O)[nH]c4=O)C[C@@H]3OP(=O)(O)OC[C@H]3O[C@@H](n4cc(C)c(N)nc4=O)C[C@@H]3OP(=O)(O)OC[C@H]3O[C@@H](n4cc(C)c(=O)[nH]c4=O)C[C@@H]3OP(=O)(O)OC[C@H]3O[C@@H](n4cc(C)c(N)nc4=O)C[C@@H]3OP(=O)(O)OC[C@H]3O[C@@H](n4cc(C)c(=O)[nH]c4=O)C[C@@H]3OP(=O)(O)OC[C@H]3O[C@@H](c4cn(C56CC7CC(CC(C7)C5)C6)nn4)C[C@@H]3OP(=O)(O)OC[C@H]3O[C@@H](n4cc(C)c(=O)[nH]c4=O)C[C@@H]3OP(=O)(O)OC[C@H]3O[C@@H](n4cc(C)c(N)nc4=O)C[C@@H]3OP(=O)(O)OC[C@H]3O[C@@H](n4cc(C)c(=O)[nH]c4=O)C[C@@H]3OP(=O)(O)OC[C@H]3O[C@@H](n4cc(C)c(=O)[nH]c4=O)C[C@@H]3OP(=O)(O)OC[C@H]3O[C@@H](n4cc(C)c(=O)[nH]c4=O)C[C@@H]3OP(=O)(O)OC[C@H]3O[C@@H](n4cc(C)c(=O)[nH]c4=O)C[C@@H]3OP(=O)(O)OC[C@H]3O[C@@H](n4cc(C)c(=O)[nH]c4=O)C[C@@H]3O)[C@@H](COP(=O)(O)O[C@H]3C[C@H](n4cc(C)c(=O)[nH]c4=O)O[C@@H]3CO)O2)c(=O)nc1N`: the Tm is 17 °C in assay [1], 11 °C in assay [2], under 10 °C in assay [3] and under 10 °C in assay [4].

For the compound `Cc1cn([C@H]2C[C@H](OP(=O)(O)OC[C@H]3O[C@@H](n4cc(C)c(=O)[nH]c4=O)C[C@@H]3OP(=O)(O)OC[C@H]3O[C@@H](n4cc(C)c(N)nc4=O)C[C@@H]3OP(=O)(O)OC[C@H]3O[C@@H](n4cc(C)c(=O)[nH]c4=O)C[C@@H]3OP(=O)(O)OC[C@H]3O[C@@H](n4cc(C)c(N)nc4=O)C[C@@H]3OP(=O)(O)OC[C@H]3O[C@@H](n4cc(C)c(=O)[nH]c4=O)C[C@@H]3OP(=O)(O)OC[C@H]3O[C@@H](c4cn(-c5cccc(C(=O)O)c5)nn4)C[C@@H]3OP(=O)(O)OC[C@H]3O[C@@H](n4cc(C)c(=O)[nH]c4=O)C[C@@H]3OP(=O)(O)OC[C@H]3O[C@@H](n4cc(C)c(N)nc4=O)C[C@@H]3OP(=O)(O)OC[C@H]3O[C@@H](n4cc(C)c(=O)[nH]c4=O)C[C@@H]3OP(=O)(O)OC[C@H]3O[C@@H](n4cc(C)c(=O)[nH]c4=O)C[C@@H]3OP(=O)(O)OC[C@H]3O[C@@H](n4cc(C)c(=O)[nH]c4=O)C[C@@H]3OP(=O)(O)OC[C@H]3O[C@@H](n4cc(C)c(=O)[nH]c4=O)C[C@@H]3OP(=O)(O)OC[C@H]3O[C@@H](n4cc(C)c(=O)[nH]c4=O)C[C@@H]3O)[C@@H](COP(=O)(O)O[C@H]3C[C@H](n4cc(C)c(=O)[nH]c4=O)O[C@@H]3CO)O2)c(=O)nc1N`, the Tm in assay [1] is 22 °C; in assay [2], 15 °C; in assay [3], under 10 °C; in assay [4], under 10 °C.

On to `Cc1cn([C@H]2C[C@H](OP(=O)(O)OC[C@H]3O[C@@H](n4cc(C)c(=O)[nH]c4=O)C[C@@H]3OP(=O)(O)OC[C@H]3O[C@@H](n4cc(C)c(N)nc4=O)C[C@@H]3OP(=O)(O)OC[C@H]3O[C@@H](n4cc(C)c(=O)[nH]c4=O)C[C@@H]3OP(=O)(O)OC[C@H]3O[C@@H](n4cc(C)c(N)nc4=O)C[C@@H]3OP(=O)(O)OC[C@H]3O[C@@H](n4cc(C)c(=O)[nH]c4=O)C[C@@H]3OP(=O)(O)OC[C@H]3O[C@@H](c4cn(-c5cccc(O)c5)nn4)C[C@@H]3OP(=O)(O)OC[C@H]3O[C@@H](n4cc(C)c(=O)[nH]c4=O)C[C@@H]3OP(=O)(O)OC[C@H]3O[C@@H](n4cc(C)c(N)nc4=O)C[C@@H]3OP(=O)(O)OC[C@H]3O[C@@H](n4cc(C)c(=O)[nH]c4=O)C[C@@H]3OP(=O)(O)OC[C@H]3O[C@@H](n4cc(C)c(=O)[nH]c4=O)C[C@@H]3OP(=O)(O)OC[C@H]3O[C@@H](n4cc(C)c(=O)[nH]c4=O)C[C@@H]3OP(=O)(O)OC[C@H]3O[C@@H](n4cc(C)c(=O)[nH]c4=O)C[C@@H]3OP(=O)(O)OC[C@H]3O[C@@H](n4cc(C)c(=O)[nH]c4=O)C[C@@H]3O)[C@@H](COP(=O)(O)O[C@H]3C[C@H](n4cc(C)c(=O)[nH]c4=O)O[C@@H]3CO)O2)c(=O)nc1N`, for which the Tm was 21 °C in assay [1], 14 °C in assay [2], under 10 °C in assay [3] and under 10 °C in assay [4].

With `Cc1cn([C@H]2C[C@H](OP(=O)(O)OC[C@H]3O[C@@H](n4cc(C)c(=O)[nH]c4=O)C[C@@H]3OP(=O)(O)OC[C@H]3O[C@@H](n4cc(C)c(N)nc4=O)C[C@@H]3OP(=O)(O)OC[C@H]3O[C@@H](n4cc(C)c(=O)[nH]c4=O)C[C@@H]3OP(=O)(O)OC[C@H]3O[C@@H](n4cc(C)c(N)nc4=O)C[C@@H]3OP(=O)(O)OC[C@H]3O[C@@H](n4cc(C)c(=O)[nH]c4=O)C[C@@H]3OP(=O)(O)OC[C@H]3O[C@@H](c4cn(-c5cccc(CO)c5)nn4)C[C@@H]3OP(=O)(O)OC[C@H]3O[C@@H](n4cc(C)c(=O)[nH]c4=O)C[C@@H]3OP(=O)(O)OC[C@H]3O[C@@H](n4cc(C)c(N)nc4=O)C[C@@H]3OP(=O)(O)OC[C@H]3O[C@@H](n4cc(C)c(=O)[nH]c4=O)C[C@@H]3OP(=O)(O)OC[C@H]3O[C@@H](n4cc(C)c(=O)[nH]c4=O)C[C@@H]3OP(=O)(O)OC[C@H]3O[C@@H](n4cc(C)c(=O)[nH]c4=O)C[C@@H]3OP(=O)(O)OC[C@H]3O[C@@H](n4cc(C)c(=O)[nH]c4=O)C[C@@H]3OP(=O)(O)OC[C@H]3O[C@@H](n4cc(C)c(=O)[nH]c4=O)C[C@@H]3O)[C@@H](COP(=O)(O)O[C@H]3C[C@H](n4cc(C)c(=O)[nH]c4=O)O[C@@H]3CO)O2)c(=O)nc1N`, the Tm in assay [1] was 23 °C; in assay [2] it was 14 °C; in assay [3], under 10 °C; in assay [4], under 10 °C.

For `CC(=O)NCCn1cc([C@H]2C[C@H](OP(=O)(O)OC[C@H]3O[C@@H](n4cc(C)c(=O)[nH]c4=O)C[C@@H]3OP(=O)(O)OC[C@H]3O[C@@H](n4cc(C)c(N)nc4=O)C[C@@H]3OP(=O)(O)OC[C@H]3O[C@@H](n4cc(C)c(=O)[nH]c4=O)C[C@@H]3OP(=O)(O)OC[C@H]3O[C@@H](n4cc(C)c(=O)[nH]c4=O)C[C@@H]3OP(=O)(O)OC[C@H]3O[C@@H](n4cc(C)c(=O)[nH]c4=O)C[C@@H]3OP(=O)(O)OC[C@H]3O[C@@H](n4cc(C)c(=O)[nH]c4=O)C[C@@H]3OP(=O)(O)OC[C@H]3O[C@@H](n4cc(C)c(=O)[nH]c4=O)C[C@@H]3O)[C@@H](COP(=O)(O)O[C@H]3C[C@H](n4cc(C)c(=O)[nH]c4=O)O[C@@H]3COP(=O)(O)O[C@H]3C[C@H](n4cc(C)c(N)nc4=O)O[C@@H]3COP(=O)(O)O[C@H]3C[C@H](n4cc(C)c(=O)[nH]c4=O)O[C@@H]3COP(=O)(O)O[C@H]3C[C@H](n4cc(C)c(N)nc4=O)O[C@@H]3COP(=O)(O)O[C@H]3C[C@H](n4cc(C)c(=O)[nH]c4=O)O[C@@H]3COP(=O)(O)O[C@H]3C[C@H](n4cc(C)c(N)nc4=O)O[C@@H]3COP(=O)(O)O[C@H]3C[C@H](n4cc(C)c(=O)[nH]c4=O)O[C@@H]3CO)O2)nn1`, the Tm in assay [1] was 20 °C; in assay [2] it was 14 °C; in assay [3] it was 14 °C; in assay [4], under 10 °C.
